Activity calls are given as the source filed them. The rule behind the calls is not given here.

In test [1] the target is T1, 1-deoxy-D-xylulose 5-phosphate reductoisomerase (Mycobacterium tuberculosis, UniProt P9WNS1).
T1 sequence (P9WNS1 whole entry): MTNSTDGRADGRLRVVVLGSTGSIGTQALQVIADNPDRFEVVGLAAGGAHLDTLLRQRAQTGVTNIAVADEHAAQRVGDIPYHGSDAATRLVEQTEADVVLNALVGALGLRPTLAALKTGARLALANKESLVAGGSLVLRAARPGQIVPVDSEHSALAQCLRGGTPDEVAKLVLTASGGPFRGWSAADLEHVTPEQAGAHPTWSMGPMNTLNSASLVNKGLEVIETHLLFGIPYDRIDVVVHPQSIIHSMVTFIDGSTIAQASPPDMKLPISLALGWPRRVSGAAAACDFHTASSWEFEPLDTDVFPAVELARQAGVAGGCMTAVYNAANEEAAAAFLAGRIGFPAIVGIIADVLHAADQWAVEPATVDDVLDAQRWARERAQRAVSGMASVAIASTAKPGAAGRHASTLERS
The experiment in a line: Inhibition of Mycobacterium tuberculosis DXR using DXP as substrate measured every 5 secs for 250 secs in presence of NADPH. The essentials:
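MtDXR activity assay run with NADPH cofactor at 200 μM; IC50 taken from inhibition of enzyme activity.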

Test [2] has as its system Mycobacterium tuberculosis. The experiment in a line: Antibacterial activity against Mycobacterium tuberculosis H37Rv assessed as growth inhibition by Alamar blue assay. The test is classed as functional, organism-based.
Test [3] has as its target T2, 1-deoxy-D-xylulose 5-phosphate reductoisomerase (Mycobacterium tuberculosis) (UniProt P9WNS1).
T2 sequence (whole entry): T1 sequence (P9WNS1 whole entry)
Briefly: Inhibition of Mycobacterium tuberculosis DXR using DXP as substrate at 100 uM measured every 5 secs for 250 secs in presence of NADPH relative to control.

The subject of test [4] is Plasmodium falciparum. The experiment in a line: Antimalarial activity against Plasmodium falciparum 3D7 assessed as parasite growth inhibition after 18 hrs by SYBR Green-1 staining-based fluorescence assay. The following applies: 3D7, 18 h. The test is classed as functional, organism-based.
The target in test [5] is T1, 1-deoxy-D-xylulose 5-phosphate reductoisomerase. The experiment in a line: Binding affinity to Mycobacterium tuberculosis DXR assessed as dissociation constant by spectrofluorimetric analysis in presence of NADPH and MnCl2. The essentials: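 Purified MtDXR; binding followed by direct fluorescence from changes in the environment of the protein's six tryptophan residues.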

Test [6] in a line: Inhibition of Escherichia coli DXR using DXP as substrate measured every 5 secs for 250 secs in presence of NADPH.
A short description of test [7]: Inhibition of Plasmodium falciparum DXR using DXP as substrate measured every 5 secs for 250 secs in presence of NADPH.

Take `NC(=O)c1cncc(C(=O)N(O)CCCP(=O)(O)O)c1`: the IC50 (as a rule, the concentration needed to halve the response being measured) in test [1] is 3600 nM.

In the case of `O=C(c1ccc2ccccc2c1)N(O)CCCP(=O)(O)O`, in test [1], the IC50 was found to be 2000 nM.

Take `O=C(c1cccc(Cn2cncn2)c1)N(O)CCC(c1ccc(Cl)c(Cl)c1)P(=O)(O)O` (stereo not given): the IC50 in test [1] is 140 nM; in test [4], 390 nM. Also, the “growth inhibition (GI)” value in test [2] was “inactive”. In addition, the inhibition (usually the percentage by which the read-out fell short of the control) in test [3] turned out to be 90%. The dissociation constant (Kd) (as a rule, the constant that tells how readily two partners part at equilibrium) in test [5] is 170 nM.

Take `O=C(CCCOc1ccccc1)NCC(=O)N(O)CCCP(=O)(O)O`: the IC50 is above 200000 nM in test [1], 1000 nM in test [6] and 400 nM in test [7].

In the case of `O=CN(O)CCC(c1ccc(Cl)c(Cl)c1)P(=O)(O)O` (stereo not given), the Kd in test [5] stood at 120 nM.

As for `O=C(NCC(=O)N(O)CCCP(=O)(O)O)C1CC1`, the values for the IC50 in test [1], in test [6] and in test [7] were above 200000 nM, 7100 nM and 3300 nM, respectively.

For `O=C(c1ccccc1OC(F)(F)F)N(O)CCC(c1ccc(Cl)c(Cl)c1)P(=O)(O)O` (stereo not given), the IC50 was 8000 nM in test [1] and above 10000 nM in test [4]. Moreover, the “growth inhibition (GI)” value in test [2] is “inactive”. Also, the inhibition in test [3] turned out to be 90%. Moreover, in test [5], the Kd was determined as 90 nM.

For the compound `O=C(c1ccccc1Cn1cncn1)N(O)CCC(c1ccc(Cl)c(Cl)c1)P(=O)(O)O` (stereo not given), the IC50 was 13000 nM in test [1] and above 10000 nM in test [4]. Further, the “growth inhibition (GI)” value in test [2] was “inactive”. Besides, the inhibition in test [3] stood at 70%. Moreover, the Kd in test [5] was 40 nM.

In the case of `O=C(Cc1ccccc1)N(O)CCCP(=O)(O)O`, the half-inhibitory concentration (IC50) in test [1] was found to be 67700 nM; in test [6], 13000 nM. Further, in test [5], the Kd was 320 nM.

As for `O=C(c1cccnc1)N(O)CCCP(=O)(O)O`, the half-maximal inhibitory concentration (IC50) in test [1] is 1600 nM.

For the compound `O=CN(O)CCCP(=O)(O)O` [FOSMIDOMYCIN], the half-maximal inhibitory concentration (IC50) in test [6] turned out to be 50 nM; in test [7] it was 32 nM.

On to `O=C(c1ccccc1Nc1cccc(C(F)(F)F)c1)N(O)CCC(c1ccc(Cl)c(Cl)c1)P(=O)(O)O` (stereo not given), for which the values for the IC50 in test [1] and in test [4] were 19000 nM and above 10000 nM, respectively. In addition, the “growth inhibition (GI)” value in test [2] is “inactive”. Besides, in test [3], the inhibition was 80%. The Kd in test [5] stood at 90 nM.

For the compound `CC(=O)N(O)CCC(c1ccc(Cl)c(Cl)c1)P(=O)(O)O` (stereo not given), the dissociation constant Kd in test [5] was 360 nM.

On to `O=C(c1ccco1)N(O)CCCP(=O)(O)O`, for which the 50% inhibitory concentration (IC50) in test [1] amounted to 48700 nM.

With `O=C(c1ccccc1)N(O)CCCP(=O)(O)O`, the IC50 in test [1] came to 2000 nM; in test [6], 130 nM; in test [7] it was 61 nM.

Consider `Cc1ccccc1C(=O)N(O)CCC(c1ccc(Cl)c(Cl)c1)P(=O)(O)O` (stereo not given), for which the values for the 50% inhibitory concentration (IC50) in test [1] and in test [4] were 830 nM and above 10000 nM, respectively. Besides, the “growth inhibition (GI)” value in test [2] is “inactive”. For the same compound, the inhibition in test [3] came out at 95%.

On to `O=C(c1ccccc1-c1ccccc1)N(O)CCC(c1ccc(Cl)c(Cl)c1)P(=O)(O)O` (stereo not given), for which the figures for the IC50 in test [1] and in test [4] were 21000 nM and above 10000 nM, respectively. In test [2], the “growth inhibition (GI)” value was “inactive”. Besides, the inhibition in test [3] is 60%.

As to `O=C(C1CC1)N(O)CCCP(=O)(O)O`, the IC50 in test [1] was found to be 156000 nM; in test [6], 4440 nM.

`CC(=O)Oc1cccc(C(=O)N(O)CCC(c2ccc(Cl)c(Cl)c2)P(=O)(O)O)c1` (stereo not given): the values for the concentration for half-maximal inhibition (IC50) in test [1] and in test [4] were above 100000 nM and 3900 nM, respectively. Besides, the “growth inhibition (GI)” value in test [2] was “inactive”. Also, in test [3], the inhibition was determined as 30%.

In the case of `O=C(c1ccccc1C(F)(F)F)N(O)CCC(c1ccc(Cl)c(Cl)c1)P(=O)(O)O` (stereo not given), the IC50 in test [1] was 9000 nM. In test [2], the “growth inhibition (GI)” value is “inactive”. In addition, in test [3], the inhibition stood at 70%.

Regarding `O=C(c1ccccc1Cc1cccs1)N(O)CCC(c1ccc(Cl)c(Cl)c1)P(=O)(O)O` (stereo not given), the half-inhibitory concentration (IC50) in test [1] was 7000 nM; in test [4] it was above 10000 nM. Besides, the “growth inhibition (GI)” value in test [2] is “inactive”. The inhibition in test [3] amounted to 90%.

Regarding `O=C(c1ccccc1)N(O)CCC(c1ccc(Cl)c(Cl)c1)P(=O)(O)O` (stereo not given), the half-maximal inhibitory concentration (IC50) worked out at 320 nM in test [1] and 40 nM in test [4]. For the same compound, in test [2], the “growth inhibition (GI)” value was “inactive”. Moreover, in test [3], the inhibition came to 100%. For the same compound, the dissociation constant (Kd) in test [5] stood at 210 nM.

In the case of `CCC(=O)N(O)CCCP(=O)(O)O`, the 50% inhibitory concentration (IC50) in test [1] worked out at 27200 nM.

As for `CC(=O)N(O)CCCP(=O)(O)O` [FR-900098], the concentration for half-maximal inhibition (IC50) in test [6] came out at 51 nM; in test [7] it was 18 nM.

With `O=C(c1ccc(Cn2cncn2)cc1)N(O)CCC(c1ccc(Cl)c(Cl)c1)P(=O)(O)O` (stereo not given), the results for the IC50 in test [1] and in test [4] were 1200 nM and 190 nM, respectively. In addition, the “growth inhibition (GI)” value in test [2] was “inactive”. Further, the inhibition in test [3] came out at 80%. Moreover, in test [5], the dissociation constant (Kd) is 200 nM.

Take `C[C@@H]1CC[C@H]2[C@@H](C)C(=O)O[C@@H]3O[C@@]4(C)CC[C@@H]1[C@]32OO4` [ARTEMISININ]: the 50% inhibitory concentration (IC50) in test [4] was found to be 5 nM.
